Laboratory results: paper PMC9306536 (Clinical Pharmacology in Drug Development, 2022)
Where two headings read alike, the source gives them in different places. One block for each compound: values may come before it.

How the values were obtained:
[1] = cited from earlier work
[2] = cited from earlier work; remark: listed apart in the source
[3] = cited from earlier work; remark: listed apart in the source
[4] = cited from earlier work; remark: listed apart in the source
[5] = cited from earlier work; remark: listed apart in the source
[6] = Population PK analysis of pemigatinib in patients with advanced malignancies; format: in vivo, human
Method in brief: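 Sampling was rich in phase 1 and sparse in phase 2. Values <1 nM (LLOQ) were excluded. Log-transformed data were fitted with 1-/2-compartment models with first-order absorption and linear elimination. Covariates were GAM-screened, then added and removed stepwise in NONMEM. 95% CIs came from a 500-run bootstrap, with VPC.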

[7] = cited from earlier work; remark: listed apart in the source
[8] = fed state (high-fat and high-calorie diet); ref data on file; cited from earlier work
[9] = cited from earlier work; remark: listed apart in the source
[10] = Hyperphosphatemia in patients of the population PK dataset; format: in vivo, human
Method in brief: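 Pooled patients from three open-label trials on once-daily oral dosing: phase 1/2 advanced malignancies (1–20 mg escalation, 9 or 13.5 mg expansion; monotherapy or combination; 2-weeks-on/1-week-off or continuous, 21-day cycles; N = 157); Japanese phase 1 (9 or 13.5 mg, intermittent; N = 25); phase 2 cholangiocarcinoma (13.5 mg, 2-weeks-on/1-week-off; N = 136). Hyperphosphatemia scored after treatment.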

[11] = cited from earlier work; remark: listed apart in the source
[12] = final model covariate coefficient
[13] = final model covariate power term
[14] = final population PK model, Table 4

CL/F with moderate CYP3A4 inducer higher than pemigatinib alone ([6]; 1 patient): ≈ 100% | CL/F ([6]; base structural model): 10.7 L/h | IIV for Vc/F ([6]; base structural model): 44.6 % CV | IIV for Vp/F ([6]; base structural model): 37.3 % CV | IIV for ka ([6]; base structural model): 133 % CV | Q/F ([6]; base structural model): 14.5 L/h | Vc/F ([6]; base structural model): 134 L | Vp/F ([6]; base structural model): 87.0 L | first-order ka ([6]; base structural model): 0.997 h⁻¹ | CL/F of pemigatinib alone ([6]; comparator for the patient on a moderate CYP3A4 inducer): 11.7 L/h | predicted Cmax steady state (Cmax,ss) ([6]; female patients): 96.53 ng/mL | Magnitude of Interindividual Variability of CL/F ([6]; final model): 43.4 %CV | Magnitude of Interindividual Variability of Vc/F ([6]; final model): 35.1 %CV | Magnitude of Interindividual Variability of ka ([6]; final model): 127 %CV | contribution of sex to the change of oral clearance ([6]; final model): < 20% | decrease of typical CL/F by phosphate binder coadministration ([6]; final model): 14.1% | increase of typical Vc/F by proton pump inhibitor coadministration ([6]; final model): 24.4% | typical CL/F, males higher compared with females ([6]; final model): 19.0% | typical ka, males lower compared with females ([6]; final model): 56.5% | Proton pump inhibitor on Vc/F, Population Mean [6, 12]: –0.244 | Sex (male vs female) on CL, Population Mean [6, 12]: 0.190 | typical apparent volume of distribution of the peripheral compartment (Vp/F) ([6]; final model, 73.3-kg patient): 80.1 L | typical ka ([6]; final model, female patients): 1.49 h⁻¹ | typical absorption rate constant (ka) ([6]; final model, females): 1.49 L/h | typical oral clearance (CL/F) ([6]; final model, females): 10.3 L/h | CL/F, Population Mean [6, 14]: 9.00 L/h | Q/F, Population Mean [6, 14]: 16.0 L/h | Vc/F, Population Mean [6, 14]: 161 L | Vp/F, Population Mean [6, 14]: 80.1 L | ka, Population Mean [6, 14]: 1.49 h⁻¹ | increase of typical CL/F by coadministration with a weak CYP3A4 inducer ([6]; full multivariate PK model (covariate removed from final model)): 24.2% | Vd/F ([6]; human, plasma, oral): 122 L | half-life ([6]; human, plasma, oral): 16 h | increase in Cmax,ss, female vs male patients ([6]; post hoc estimates): 27% | Cmax ([6]; read-out: predicted Cmax steady state (Cmax,ss), female patients): 198 nM | post hoc-estimated CL/F ([6]; the 1 patient with concomitant moderate CYP3A4 inducer): 22.8 L/h | geometric mean CL/F ([6]; this population PK analysis): 10.9 L/h | Hyperphosphatemia, Yes ([10]; N = 318): 215 (67.6) n (%) | patients who developed hyperphosphatemia after treatment ([10]; patients included in this analysis (N = 318)): ~68%
SMILES: CCN1C(=O)N(c2c(F)c(OC)cc(OC)c2F)Cc2cnc3[nH]c(CN4CCOCC4)cc3c21 [pemigatinib, Pemigatinib]
accumulation ratio for AUC0-24 [1]: ≈ 1.6 | terminal elimination half-life [1]: ≈ 15 hours | pharmacokinetics linearity ([1]; dose range of 1 to 20 mg): linear | effect on the overall exposure of pemigatinib ([2]; coadministration with esomeprazole or ranitidine): modest effect | AUC decrease ([2]; with esomeprazole (PPI)): 8% | AUC increase ([2]; with ranitidine (H2-receptor antagonist)): 3% | DDI with a weak CYP3A4 inhibitor ([3]; PBPK modeling): no DDI | predicted decrease in AUC ([3]; coadministered with a strong or moderate CYP3A4 inducer, data on file): > 50% | predicted increase in AUC ([3]; coadministered with a strong or moderate CYP3A4 inhibitor, data on file): > 50% | reduction of AUC ([3]; coadministration of moderate CYP3A4 inducers): > 50% | pemigatinib AUC increase ([4]; patients with moderate hepatic impairment): 46% | pemigatinib AUC increase ([4]; patients with severe hepatic impairment): 74% | pemigatinib AUC increase ([5]; coadministered with itraconazole (strong CYP3A4 inhibitor)): ≈ 90% | pemigatinib AUC decrease ([5]; coadministered with rifampin (strong CYP3A4 inducer)): 85% | Body weight (median = 73.3 kg) on Vc/F, Population Mean [6, 13]: 0.738 | Body weight on Vp/F, Population Mean [6, 13]: 1.22 | Biopharmaceutics Classification System class [7]: Class II | permeability [7]: high | solubility [7]: pH‐dependent | delay of median time to Cmax [8]: 4.02 h | renal clearance, % of total clearance ([9]; Introduction, no reference given): 1.19% | predominant clearance pathway in humans ([9]; in vitro and in vivo data, no reference given): liver metabolism | administered radioactive dose recovered as unchanged pemigatinib in feces ([9]; ref data on file): 1.3% | known metabolites, share of total radioactivity ([9]; ref data on file): 72% | renal clearance, % of total clearance [11]: 1% | exposure geometric mean ratio vs normal renal function ([11]; end-stage renal disease after hemodialysis): 91.3% | exposure geometric mean ratio vs normal renal function ([11]; end-stage renal disease before hemodialysis): 76.8% | pemigatinib AUC increase ([11]; patients with severe renal impairment): 59%

SMILES: CCN1C(=O)N(c2c(F)c(O)cc(OC)c2F)Cc2cnc3[nH]c(CN4CCOCC4)cc3c21 [M2, O‐desmethyl pemigatinib]
share of the metabolite burden in urine and feces ([9]; M2 and its secondary metabolites (M7, M8, and M9) together, ref data on file): 76.9%
